Tests used:
[1] = molecular target: T1, Neuropeptide Y receptor type 1 (Homo sapiens, UniProt P25929); assay: Displacement of [125]peptide YY from human recombinant Y1 receptor expressed in CHO cells; assay type: cell-based
T1 sequence (P25929 whole entry): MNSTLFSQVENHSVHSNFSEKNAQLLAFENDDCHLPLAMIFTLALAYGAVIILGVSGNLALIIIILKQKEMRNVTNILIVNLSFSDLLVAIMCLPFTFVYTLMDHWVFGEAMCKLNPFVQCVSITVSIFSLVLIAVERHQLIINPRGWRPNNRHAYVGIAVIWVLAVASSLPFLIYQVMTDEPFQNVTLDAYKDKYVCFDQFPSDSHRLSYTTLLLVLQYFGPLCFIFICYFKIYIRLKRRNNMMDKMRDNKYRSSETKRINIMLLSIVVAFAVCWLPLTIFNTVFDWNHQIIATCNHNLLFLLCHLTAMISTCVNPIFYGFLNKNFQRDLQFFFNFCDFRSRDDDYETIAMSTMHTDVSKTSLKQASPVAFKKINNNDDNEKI

[2] = Oral bioavailability in Sprague-Dawley rat at 5 mg/kg, po; assay type: ADME, organism-based; details: in vivo
In short: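 Male Sprague–Dawley rats received 5 mg/kg orally as a methocel suspension. F was calculated from the normalised AUC against the iv (1 mg/kg) dose.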

[3] = Ratio of drug level in […] plasma in Sprague-Dawley rat at 1 mg/kg, iv after 5 mins; assay type: ADME, organism-based; parameters: dose 1 mg/kg, route intravenous
In short: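 Brain penetration was assessed in male Sprague–Dawley rats dosed iv at 1 mg/kg in DMSO/PEG400/H2O 5:50:45 solution. The partition ratio was measured 5 min after dosing.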

[4] = Plasma clearance in Sprague-Dawley rat at 1 mg/kg, iv; assay type: ADME, organism-based; parameters: dose 1 mg/kg, route intravenous
In short: (§1)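 Male Sprague–Dawley rats given 1 mg/kg iv as a solution in DMSO/PEG400/H2O 5:50:45. Clearance, half-life, volume of distribution and AUC were derived from the post-dose profile.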

[5] = Half life in Sprague-Dawley rat at 1 mg/kg, iv; assay type: ADME, organism-based; parameters: dose 1 mg/kg, route intravenous; details: in vivo; in short: as §1
[6] = Ratio of drug level in […] plasma in Sprague-Dawley rat at 1 mg/kg, iv after 5 mins; details: in vivo

Structure (SMILES)	IC50 [1]	other results
O=C(c1cc(Oc2ccc(Cl)cc2)c2c(c1)c1ccccc1n2C[C@@H]1CCNC[C@@H]1F)N1CCC(O)CC1	7760 nM	
CN1CCN(C(=O)c2cc(Oc3ccc(Cl)cc3)c3c(c2)c2ccccc2n3C[C@@H]2CCN(C)C[C@H]2F)CC1	95 nM	blood plasma ratio at 5 min [3]: 8.2
CN1CCN(C(=O)c2cc(Oc3ccc(Cl)cc3)c3c(c2)c2ccccc2n3CC2CCCNC2)CC1 (stereo unspecified)	107 nM	
O=C(c1cc(Oc2ccc(Cl)cc2)c2c(c1)c1ccccc1n2C[C@@H]1CCNC[C@H]1F)N1CCN(C2CC2)CC1	871 nM	
CN(C)C1CCN(C(=O)c2cc(Oc3ccc(Cl)cc3)c3c(c2)c2ccccc2n3C[C@@H]2CCNC[C@H]2F)C1 (stereo partly specified)	467 nM	
O=C(c1cc(Oc2ccc(Cl)cc2)c2c(c1)c1ccccc1n2C[C@@H]1CCNC[C@@H]1F)N1CCN(CC(F)(F)F)CC1	9770 nM	
O=C(c1cc(Oc2ccc(Cl)cc2)c2c(c1)c1ccccc1n2C[C@@H]1CCNC[C@@H]1F)N1CCc2nc[nH]c2C1	2880 nM	
CN1CCCC1CCNC(=O)c1cc(Oc2ccc(Cl)cc2)c2c(c1)c1ccccc1n2C[C@@H]1CCNC[C@H]1F (stereo partly specified)	1860 nM	
CN(C)CCN(C)C(=O)c1cc(Oc2ccc(Cl)cc2)c2c(c1)c1ccccc1n2C[C@@H]1CCNC[C@H]1F	191 nM	
CN(C)C(=O)c1cc(Oc2ccc(Cl)cc2)c2c(c1)c1ccccc1n2C[C@@H]1CCNC[C@H]1F	12000 nM	
O=C(c1cc(Oc2ccc(Cl)cc2)c2c(c1)c1ccccc1n2C[C@@H]1CCNC[C@@H]1F)N1CCn2ccnc2C1	1910 nM	
CN1CCN(C(=O)c2cc(Oc3ccc(Cl)cc3)c3c(c2)c2ccccc2n3C[C@@H]2CCNC[C@H]2F)CC1	53 nM	
CN1CCN(C(=O)c2cc(Oc3ccc(Cl)cc3)c3c(c2)c2ccccc2n3C[C@@H]2CCN(C3CC3)C[C@@H]2F)CC1	186 nM	
O=C(c1cc(Oc2ccc(Cl)cc2)c2c(c1)c1ccccc1n2C[C@@H]1CCNC[C@@H]1F)N1CCN(CCO)CC1	832 nM	
CCN1CCCC1CNC(=O)c1cc(Oc2ccc(Cl)cc2)c2c(c1)c1ccccc1n2C[C@@H]1CCNC[C@H]1F (stereo partly specified)	263 nM	

Compounds with a lower IC50 [1], results first:

IC50 [1]	Structure (SMILES)	other results
28 nM	CN1CCN(C(=O)c2cc(Oc3ccc(Cl)cc3)c3c(c2)c2ccccc2n3C[C@@H]2CCN(C)C[C@@H]2F)CC1	bioavailability [2]: 19%; blood plasma ratio at 5 min [3]: 4.2; clearance [4]: 15 mL/min/kg; half-life [5]: 660 min
14 nM	CN1CCN(C(=O)c2cc(Oc3ccc(Cl)cc3)c3c(c2)c2ccccc2n3CC2CCN(CC(=O)N(C)C)CC2)CC1	
50 nM	CN1CCN(C(=O)c2cc(Oc3ccc(Cl)cc3)c3c(c2)c2ccccc2n3CCCN2CCCCC2)CC1	
51 nM	CN1CCN(C(=O)c2cc(Oc3ccc(Cl)cc3)c3c(c2)c2ccccc2n3C[C@@H]2CCNC[C@@H]2F)CC1	
11 nM	CN1CCC(Cn2c3ccccc3c3cc(C(=O)N4CCN(C)CC4)cc(Oc4ccc(Cl)cc4)c32)CC1	blood plasma ratio at 5 min [3]: 0.8
50 nM	CN(C)CCNC(=O)c1cc(Oc2ccc(Cl)cc2)c2c(c1)c1ccccc1n2C[C@@H]1CCNC[C@H]1F	
16 nM	CN1CCN(C(=O)c2cc(Oc3ccc(Cl)cc3)c3c(c2)c2ccccc2n3CC2CCNCC2)CC1	bioavailability [2]: 0%; Ratio [6]: 0.12
43 nM	CN1CCN(C(=O)c2cc(Oc3ccc(Cl)cc3)c3c(c2)c2ccccc2n3CC2=C(F)CNCC2)CC1	

From ChEMBL document CHEMBL1138429, “Novel carbazole derivatives as NPY Y1 antagonists” (Bioorg Med Chem Lett, 2007)
